This is an account of results in ChEMBL document CHEMBL3091364, “Benzyloxybenzylammonium chlorides: Simple amine salts that display anticonvulsant activity” (Bioorg Med Chem, 2013).

For data set [1], the target named is T1, Alpha-2A adrenergic receptor (Homo sapiens) (UniProt P08913).
T1 sequence (whole entry): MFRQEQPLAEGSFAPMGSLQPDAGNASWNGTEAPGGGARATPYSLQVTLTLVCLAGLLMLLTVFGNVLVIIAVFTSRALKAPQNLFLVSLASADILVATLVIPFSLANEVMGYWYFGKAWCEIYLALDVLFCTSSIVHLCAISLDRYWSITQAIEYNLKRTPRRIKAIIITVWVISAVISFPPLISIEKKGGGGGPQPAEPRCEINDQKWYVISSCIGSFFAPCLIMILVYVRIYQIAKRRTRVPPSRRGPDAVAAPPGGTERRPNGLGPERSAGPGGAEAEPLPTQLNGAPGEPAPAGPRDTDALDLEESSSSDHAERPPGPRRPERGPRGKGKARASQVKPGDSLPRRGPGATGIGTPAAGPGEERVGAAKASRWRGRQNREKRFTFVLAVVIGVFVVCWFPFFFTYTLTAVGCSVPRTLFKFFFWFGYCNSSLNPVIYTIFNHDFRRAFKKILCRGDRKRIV
The data set can be described thus: Inhibition of adrenergic alpha-2A receptor (unknown origin) at 10 uM relative to control.

Data set [2] can be described thus: Solubility of the compound in water at 300 uM. It counts as physicochemical. The method, boiled down:
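Hydrochloride salts checked for dissolution in water at 300 µM.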

For data set [3], the target named is T2, Alpha-2C adrenergic receptor (Homo sapiens) (UniProt P18825).
T2 sequence (whole entry): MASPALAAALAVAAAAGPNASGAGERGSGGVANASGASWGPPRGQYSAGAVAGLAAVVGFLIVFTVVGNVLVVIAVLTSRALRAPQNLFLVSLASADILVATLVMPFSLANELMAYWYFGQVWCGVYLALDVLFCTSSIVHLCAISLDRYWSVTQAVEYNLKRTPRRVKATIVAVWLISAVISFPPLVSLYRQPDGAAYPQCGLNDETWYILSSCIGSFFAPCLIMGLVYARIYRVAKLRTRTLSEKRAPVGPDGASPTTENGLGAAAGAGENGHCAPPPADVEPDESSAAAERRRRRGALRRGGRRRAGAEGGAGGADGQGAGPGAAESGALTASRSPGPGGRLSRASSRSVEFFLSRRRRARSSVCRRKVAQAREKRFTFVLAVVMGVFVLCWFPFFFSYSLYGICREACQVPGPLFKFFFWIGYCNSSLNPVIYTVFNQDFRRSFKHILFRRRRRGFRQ
In words: Inhibition of adrenergic alpha-2C receptor (unknown origin) at 10 uM relative to control.

Data set [4] deals with Mu-type opioid receptor (Homo sapiens) (UniProt P35372). In words: Inhibition of mu opioid receptor (unknown origin) at 10 uM relative to control.
The target in data set [5] is Sodium-dependent serotonin transporter (Homo sapiens) (UniProt P31645). In words: Inhibition of SERT (unknown origin) at 10 uM relative to control.
Data set [6] deals with T3, Alpha-2B adrenergic receptor (Homo sapiens) (UniProt P18089).
T3 sequence (whole entry): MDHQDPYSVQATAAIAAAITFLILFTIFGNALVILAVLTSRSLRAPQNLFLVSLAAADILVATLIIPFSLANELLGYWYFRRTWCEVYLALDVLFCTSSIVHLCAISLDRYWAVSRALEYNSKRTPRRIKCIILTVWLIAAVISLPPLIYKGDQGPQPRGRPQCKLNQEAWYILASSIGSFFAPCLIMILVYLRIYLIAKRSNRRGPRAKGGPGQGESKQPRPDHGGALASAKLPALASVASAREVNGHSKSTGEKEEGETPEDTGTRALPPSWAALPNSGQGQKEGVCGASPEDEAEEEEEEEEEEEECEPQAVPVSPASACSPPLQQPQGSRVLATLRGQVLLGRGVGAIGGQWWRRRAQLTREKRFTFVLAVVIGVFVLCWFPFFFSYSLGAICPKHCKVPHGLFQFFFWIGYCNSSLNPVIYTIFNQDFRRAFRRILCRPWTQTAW
In words: Inhibition of adrenergic alpha-2B receptor (unknown origin) at 10 uM relative to control.

The target in data set [7] is Translocator protein (Homo sapiens) (UniProt P30536). The data set can be described thus: Inhibition of PBR (unknown origin) at 10 uM relative to control.
Data set [8] is described as follows: Toxicity in ip dosed albino Sprague-Dawley rat assessed as behavioral changes measured at 0.25 to 4 hrs. Type of data set: organism-based. Particulars: in vivo. The method in brief:
(§1)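 Male albino Sprague-Dawley rats given compound intraperitoneally or orally (NINDS ASP); neurological impairment judged from behavioral toxicity effects. Preset screening doses (e.g., 30 mg/kg); for adequately active compounds, TD50 (mg/kg, 95% confidence intervals) derived from dose–effect data at time of peak effect.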

Data set [9] deals with Beta-2 adrenergic receptor (Homo sapiens) (UniProt P07550). In words: Inhibition of adrenergic beta-2 receptor (unknown origin) at 10 uM relative to control.
Data set [10] deals with Beta-3 adrenergic receptor (Homo sapiens) (UniProt P13945). In words: Inhibition of adrenergic beta-3 receptor (unknown origin) at 10 uM relative to control.
Data set [11] addresses Sigma non-opioid intracellular receptor 1 (Homo sapiens) (UniProt Q99720). The data set can be described thus: Inhibition of sigma-1 receptor (unknown origin) at 10 uM relative to control.
Data set [12] is described as follows: Toxicity in po dosed albino Sprague-Dawley rat assessed as behavioral changes measured at 0.25 to 4 hrs. Type of data set: organism-based. Particulars: in vivo. The method in brief: as §1
The target in data set [13] is T4, 5-hydroxytryptamine receptor 2C (Homo sapiens) (UniProt P28335).
T4 sequence (whole entry): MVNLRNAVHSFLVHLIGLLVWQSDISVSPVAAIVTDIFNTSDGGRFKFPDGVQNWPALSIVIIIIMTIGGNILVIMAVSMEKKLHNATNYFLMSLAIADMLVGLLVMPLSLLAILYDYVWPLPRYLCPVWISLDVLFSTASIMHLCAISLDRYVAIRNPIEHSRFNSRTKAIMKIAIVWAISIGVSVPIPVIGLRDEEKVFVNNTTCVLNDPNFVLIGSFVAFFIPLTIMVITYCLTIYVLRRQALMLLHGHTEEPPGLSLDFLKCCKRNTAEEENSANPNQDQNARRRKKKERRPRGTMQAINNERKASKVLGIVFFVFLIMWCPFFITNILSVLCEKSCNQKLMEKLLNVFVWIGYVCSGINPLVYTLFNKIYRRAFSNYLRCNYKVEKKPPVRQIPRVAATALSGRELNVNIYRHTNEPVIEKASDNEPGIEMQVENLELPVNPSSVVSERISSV
The data set can be described thus: Inhibition of 5-HT2C receptor (unknown origin) at 10 uM relative to control.

In data set [14] the target is 5-hydroxytryptamine receptor 2A (Homo sapiens) (UniProt P28223). The data set can be described thus: Inhibition of 5-HT2A receptor (unknown origin) at 10 uM relative to control.
Data set [15] deals with D(3) dopamine receptor (Homo sapiens) (UniProt P35462). In words: Inhibition of dopaminergic D3 receptor (unknown origin) at 10 uM relative to control.
In data set [16] the target is Kappa-type opioid receptor (Homo sapiens) (UniProt P41145). The data set can be described thus: Inhibition of kappa opioid receptor (unknown origin) at 10 uM relative to control.
Data set [17] concerns the target 5-hydroxytryptamine receptor 5A (Homo sapiens) (UniProt P47898). In words: Inhibition of 5-HT5A receptor (unknown origin) at 10 uM relative to control.

D(3) dopamine receptor (Homo sapiens), sequence (P35462 whole entry): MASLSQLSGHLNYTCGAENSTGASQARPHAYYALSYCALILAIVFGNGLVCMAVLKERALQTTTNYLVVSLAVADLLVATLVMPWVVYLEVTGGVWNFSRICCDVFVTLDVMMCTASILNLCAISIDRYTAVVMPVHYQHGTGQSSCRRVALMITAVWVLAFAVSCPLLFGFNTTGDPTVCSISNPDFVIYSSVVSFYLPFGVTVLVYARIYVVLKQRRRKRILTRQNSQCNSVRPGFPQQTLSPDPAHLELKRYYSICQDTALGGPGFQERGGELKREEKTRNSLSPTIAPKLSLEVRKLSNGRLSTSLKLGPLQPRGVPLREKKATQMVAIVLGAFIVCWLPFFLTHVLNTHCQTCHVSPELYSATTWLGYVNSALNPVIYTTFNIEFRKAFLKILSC
Beta-2 adrenergic receptor (Homo sapiens), sequence (P07550 whole entry, looked up): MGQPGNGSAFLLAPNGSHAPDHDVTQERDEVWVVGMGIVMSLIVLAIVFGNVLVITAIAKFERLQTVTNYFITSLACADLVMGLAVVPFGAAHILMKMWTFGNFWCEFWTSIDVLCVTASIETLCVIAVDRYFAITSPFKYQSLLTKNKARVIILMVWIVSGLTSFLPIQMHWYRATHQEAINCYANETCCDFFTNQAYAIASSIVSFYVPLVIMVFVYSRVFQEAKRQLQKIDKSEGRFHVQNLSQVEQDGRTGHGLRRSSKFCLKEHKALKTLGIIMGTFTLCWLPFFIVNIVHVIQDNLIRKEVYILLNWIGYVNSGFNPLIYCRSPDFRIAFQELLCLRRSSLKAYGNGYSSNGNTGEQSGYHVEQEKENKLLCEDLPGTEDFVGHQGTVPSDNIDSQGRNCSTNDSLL
Sigma non-opioid intracellular receptor 1 (Homo sapiens), sequence (Q99720 whole entry): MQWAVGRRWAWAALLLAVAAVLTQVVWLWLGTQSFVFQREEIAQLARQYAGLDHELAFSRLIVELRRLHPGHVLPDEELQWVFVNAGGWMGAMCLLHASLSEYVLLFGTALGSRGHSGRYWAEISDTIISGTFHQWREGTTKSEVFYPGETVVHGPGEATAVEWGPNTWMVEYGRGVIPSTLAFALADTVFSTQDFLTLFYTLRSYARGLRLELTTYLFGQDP
Beta-3 adrenergic receptor (Homo sapiens), sequence (P13945 whole entry, looked up): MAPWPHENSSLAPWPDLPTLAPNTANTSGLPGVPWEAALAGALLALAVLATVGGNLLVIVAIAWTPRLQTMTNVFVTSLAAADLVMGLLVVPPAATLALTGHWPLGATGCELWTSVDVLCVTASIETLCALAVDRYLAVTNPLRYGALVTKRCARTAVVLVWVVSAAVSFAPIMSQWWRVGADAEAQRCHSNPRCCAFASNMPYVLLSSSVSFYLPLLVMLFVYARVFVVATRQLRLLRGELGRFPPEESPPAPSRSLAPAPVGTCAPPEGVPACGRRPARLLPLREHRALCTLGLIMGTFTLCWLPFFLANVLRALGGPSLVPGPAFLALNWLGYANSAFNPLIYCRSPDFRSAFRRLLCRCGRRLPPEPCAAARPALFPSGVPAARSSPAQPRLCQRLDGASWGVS
5-hydroxytryptamine receptor 2A (Homo sapiens), sequence (P28223 whole entry): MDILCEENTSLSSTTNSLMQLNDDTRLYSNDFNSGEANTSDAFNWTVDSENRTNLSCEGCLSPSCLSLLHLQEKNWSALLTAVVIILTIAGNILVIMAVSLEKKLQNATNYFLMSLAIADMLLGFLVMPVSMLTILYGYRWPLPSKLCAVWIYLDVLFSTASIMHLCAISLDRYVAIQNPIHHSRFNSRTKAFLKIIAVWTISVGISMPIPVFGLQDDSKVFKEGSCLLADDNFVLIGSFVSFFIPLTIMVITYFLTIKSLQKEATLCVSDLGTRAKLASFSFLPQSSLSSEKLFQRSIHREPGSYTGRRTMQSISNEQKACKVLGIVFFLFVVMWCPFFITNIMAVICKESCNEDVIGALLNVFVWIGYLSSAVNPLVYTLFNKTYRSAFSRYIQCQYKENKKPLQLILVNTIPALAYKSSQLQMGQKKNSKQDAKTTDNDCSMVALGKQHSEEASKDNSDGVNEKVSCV
Sodium-dependent serotonin transporter (Homo sapiens), sequence (P31645 whole entry, looked up): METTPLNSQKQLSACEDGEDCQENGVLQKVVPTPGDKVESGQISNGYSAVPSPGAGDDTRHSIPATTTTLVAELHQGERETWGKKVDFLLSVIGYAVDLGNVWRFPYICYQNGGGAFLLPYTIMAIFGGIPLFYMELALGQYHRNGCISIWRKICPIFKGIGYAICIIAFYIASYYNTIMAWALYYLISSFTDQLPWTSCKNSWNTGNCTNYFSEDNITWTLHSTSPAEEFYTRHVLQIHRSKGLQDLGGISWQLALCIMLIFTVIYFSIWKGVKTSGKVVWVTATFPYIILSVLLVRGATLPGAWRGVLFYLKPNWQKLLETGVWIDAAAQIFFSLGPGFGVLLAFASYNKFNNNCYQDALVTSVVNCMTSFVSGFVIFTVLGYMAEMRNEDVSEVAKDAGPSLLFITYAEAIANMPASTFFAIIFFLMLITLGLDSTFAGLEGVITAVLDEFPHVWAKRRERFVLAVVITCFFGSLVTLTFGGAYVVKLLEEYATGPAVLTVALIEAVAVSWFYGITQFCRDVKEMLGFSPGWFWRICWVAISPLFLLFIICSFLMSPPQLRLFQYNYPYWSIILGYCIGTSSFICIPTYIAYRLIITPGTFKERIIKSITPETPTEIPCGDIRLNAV
Mu-type opioid receptor (Homo sapiens), sequence (P35372 whole entry): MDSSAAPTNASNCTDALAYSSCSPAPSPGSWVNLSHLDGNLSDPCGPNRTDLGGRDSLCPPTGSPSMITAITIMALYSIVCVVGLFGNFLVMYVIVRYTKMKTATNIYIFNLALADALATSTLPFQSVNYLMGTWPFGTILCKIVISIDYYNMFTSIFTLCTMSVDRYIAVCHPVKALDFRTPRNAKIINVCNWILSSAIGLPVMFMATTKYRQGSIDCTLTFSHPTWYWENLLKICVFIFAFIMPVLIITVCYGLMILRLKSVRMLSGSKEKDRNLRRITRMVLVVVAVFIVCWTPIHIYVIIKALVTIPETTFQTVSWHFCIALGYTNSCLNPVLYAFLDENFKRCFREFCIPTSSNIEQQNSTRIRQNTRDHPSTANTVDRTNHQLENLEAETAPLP
Translocator protein (Homo sapiens), sequence (P30536 whole entry): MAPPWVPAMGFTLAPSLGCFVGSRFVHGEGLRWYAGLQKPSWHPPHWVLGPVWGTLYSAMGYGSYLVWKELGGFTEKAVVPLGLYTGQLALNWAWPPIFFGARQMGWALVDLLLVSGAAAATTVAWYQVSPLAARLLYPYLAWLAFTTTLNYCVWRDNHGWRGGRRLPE
5-hydroxytryptamine receptor 5A (Homo sapiens), sequence (P47898 whole entry): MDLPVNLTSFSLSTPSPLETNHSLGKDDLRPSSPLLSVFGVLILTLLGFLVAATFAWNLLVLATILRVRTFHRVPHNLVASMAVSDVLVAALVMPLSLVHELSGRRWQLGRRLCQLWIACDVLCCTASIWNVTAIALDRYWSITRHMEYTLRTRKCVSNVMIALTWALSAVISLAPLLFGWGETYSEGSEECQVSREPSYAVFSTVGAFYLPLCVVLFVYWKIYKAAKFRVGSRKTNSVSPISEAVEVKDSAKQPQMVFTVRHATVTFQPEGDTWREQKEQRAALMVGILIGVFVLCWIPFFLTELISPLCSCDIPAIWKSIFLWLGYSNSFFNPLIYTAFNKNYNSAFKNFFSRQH
Kappa-type opioid receptor (Homo sapiens), sequence (P41145 whole entry): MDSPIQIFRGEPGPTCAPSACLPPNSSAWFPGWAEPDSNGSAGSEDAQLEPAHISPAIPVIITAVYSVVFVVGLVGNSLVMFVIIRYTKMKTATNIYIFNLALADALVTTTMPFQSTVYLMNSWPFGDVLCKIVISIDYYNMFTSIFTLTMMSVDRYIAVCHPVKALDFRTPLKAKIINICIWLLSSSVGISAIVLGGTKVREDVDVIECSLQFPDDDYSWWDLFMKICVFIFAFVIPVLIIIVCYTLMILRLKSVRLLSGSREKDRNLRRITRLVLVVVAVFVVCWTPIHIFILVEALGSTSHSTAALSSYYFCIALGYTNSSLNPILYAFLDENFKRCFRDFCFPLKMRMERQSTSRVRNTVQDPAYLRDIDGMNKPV

For `Cl.NCc1ccc(OCc2cccc(OC(F)(F)F)c2)cc1`, the inhibition is 47% in data set [1]; 46.6% in data set [3]; 2.8% in [4]; 55.7% in data set [5]; 44.3% in data set [6]; 3.6% in [7]. The inhibition is -8.1% in data set [9]; 13.6% in data set [10]; 96.9% in data set [11]; 33% in data set [13]; 88% in [14]; 33.5% in [15]. Further, the figures for the inhibition in data set [16] and in [17] were 9.8% and 0.2%, respectively. Besides, the solubility entry in data set [2] is “soluble”. For the same molecule, the TD50 in [8] and in [12] was greater than 30 mg/kg each time.
Regarding `Cl.NCc1ccc(OCc2cccc(Cl)c2)cc1`, the inhibition is 74% in [1]; 81.1% in data set [3]; -2.2% in data set [4]; 76.5% in [5]; 72% in [6]; 50% in [7]. Moreover, the inhibition was -5.7% in data set [9]; 16.9% in data set [10]; 89.4% in data set [11]; -4.3% in data set [13]; 88.2% in data set [14]; 38.1% in data set [15]. Besides, the inhibition in [16] was determined as 13.9%; in [17] it was 44.9%. In [2], the solubility entry is given as “soluble”. For the same molecule, the TD50 in [8] and in [12] was greater than 30 mg/kg throughout.
`Cl.NCc1ccc(OCc2ccc(Cl)cc2)cc1`: the inhibition in data set [1] was 65.9%; in data set [3], 52.1%; in data set [4] it was -2.3%; in [5], 53.8%; in [6], 51.6%; in data set [7] it was 12%. Also, the inhibition in data set [9] is 17.1%; in [10], -3.4%; in data set [11], 90.6%; in data set [13], 13.2%; in [14], 92.6%; in [15], 22.6%. Besides, the results for the inhibition in data set [16] and in [17] were 16.6% and 36.6%, respectively. Also, the solubility entry in [2] was “soluble”. The TD50 in data set [8] and in data set [12] was greater than 30 mg/kg each time.
As to `Cl.NCc1ccc(OCc2ccc(OC(F)(F)F)cc2)cc1`, the inhibition was 48.2% in data set [1]; 42.2% in data set [3]; -5.6% in data set [4]; 10.6% in [5]; 49.9% in data set [6]; 5.6% in [7]. Further, the inhibition amounted to 9.1% in [9]; 17.5% in data set [10]; 91.1% in [11]; 4.2% in data set [13]; 94.7% in data set [14]; 13.3% in [15]. For the same molecule, the values for the inhibition in data set [16] and in [17] were 2.6% and -1.8%, respectively. The solubility entry in [2] is reported as “soluble”. In addition, the values for the TD50 in data set [8] and in [12] were greater than 50 mg/kg and greater than 30 mg/kg, respectively.

As a reminder, the inhibition is the drop in the measured response relative to a control, in per cent. As a reminder, the TD50 is the dose at which the toxic effect under study appears in half of the subjects.
